Test results: ChEMBL document CHEMBL1275244, “Antimicrobial resistance among respiratory pathogens in Spain: latest data and changes over 11 years (1996-1997 to 2006-2007)” (2010)
≈ marks a conversion by molar mass, not a printed value.

Tests used:
Assay type in all cases: functional
Streptococcus pneumoniae [1] = test: Antimicrobial activity against Streptococcus pneumoniae clinical isolates assessed as susceptible isolates by broth dilution method
How it was run: (§1)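 Isolates kept frozen at −70°C in duplicate and revived by hot-loop touching. MICs by the CLSI broth microdilution method active in the year of study, with S. pneumoniae ATCC 49619 as control. Categories assigned with CLSI M100-S19 breakpoints.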

Streptococcus pneumoniae [2] = test: Antimicrobial activity against Streptococcus pneumoniae clinical isolates assessed as resistant isolates by broth dilution method
Streptococcus pyogenes [3] = test: Antimicrobial activity against Streptococcus pyogenes clinical isolates assessed as susceptible isolates by broth dilution method
How it was run: (§2)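 S. pyogenes clinical isolates held at −70°C in duplicate and recovered by hot-loop touching. MICs by the CLSI broth microdilution method in force in the study year, interpreted per CLSI M100-S19.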

Streptococcus pneumoniae [4] = test: Antimicrobial activity against Streptococcus pneumoniae clinical isolates assessed as susceptible isolates by PK/PD technique
Streptococcus pneumoniae [5] = test: Antimicrobial activity against Streptococcus pneumoniae clinical isolates by broth dilution method
Haemophilus influenzae [6] = test: Antimicrobial activity against Haemophilus influenzae clinical isolates assessed as resistant isolates by broth dilution method
Haemophilus influenzae [7] = test: Antimicrobial activity against Haemophilus influenzae clinical isolates assessed as susceptible isolates by PK/PD technique
Haemophilus influenzae [8] = test: Antimicrobial activity against Haemophilus influenzae clinical isolates assessed as susceptible isolates by broth dilution method
Haemophilus influenzae [9] = test: Antimicrobial activity against Haemophilus influenzae clinical isolates by broth dilution method
Streptococcus pyogenes [10] = test: Antimicrobial activity against Streptococcus pyogenes clinical isolates by broth dilution method
Streptococcus pyogenes [11] = test: Antimicrobial activity against Streptococcus pyogenes clinical isolates assessed as resistant isolates by broth dilution method
How it was run: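 S. pyogenes clinical isolates were held at −70°C in duplicate and revived by the hot-loop touching method. MICs were obtained by the CLSI broth microdilution procedure active in the year of study. Resistance was interpreted according to CLSI M100-S19.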

Haemophilus influenzae [12] = test: Antimicrobial activity against Haemophilus influenzae clinical isolates assessed as susceptible isolates by PK/PD technique in presence of beta-lactamase inhibitor clavulanic acid
Streptococcus pneumoniae [13] = test: Antimicrobial activity against Streptococcus pneumoniae clinical isolates assessed as resistant isolates by broth dilution method in presence of beta-lactamase inhibitor clavulanic acid
How it was run: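 S. pneumoniae clinical isolates were kept frozen at −70°C in duplicate and recovered by hot-loop touching to avoid repeated freeze-thaw. MICs were measured by CLSI broth microdilution as in force in the study year, with S. pneumoniae ATCC 49619 as control strain. Susceptibility categories were interpreted using CLSI M100-S19 breakpoints.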

Haemophilus influenzae [14] = test: Antimicrobial activity against Haemophilus influenzae clinical isolates assessed as resistant isolates by broth dilution method in presence of beta-lactamase inhibitor clavulanic acid
How it was run: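 H. influenzae clinical isolates were stored at −70°C in duplicate and recovered by the hot-loop touching method without repeated thawing. MICs were determined by CLSI broth microdilution in Haemophilus test medium, following the method current in the study year. Each medium batch was checked for growth support with H. influenzae ATCC 10211. Controls were H. influenzae ATCC 49247 and ATCC 49766 and E. coli ATCC 35218. Categories were assigned per CLSI M100-S19.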

Streptococcus pneumoniae [15] = test: Antimicrobial activity against Streptococcus pneumoniae clinical isolates by broth dilution method in presence of beta-lactamase inhibitor clavulanic acid; how it was run: as §1
Haemophilus influenzae [16] = test: Antimicrobial activity against Haemophilus influenzae clinical isolates by broth dilution method in presence of beta-lactamase inhibitor clavulanic acid
How it was run: (§3)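 Clinical isolates stored in duplicate at −70°C and recovered by the hot-loop touching method. MICs by the CLSI broth microdilution method current in the study year, in Haemophilus test medium (HTM). Growth support of HTM checked with H. influenzae ATCC 10211. Controls were H. influenzae ATCC 49247 and ATCC 49766 and E. coli ATCC 35218. Susceptibility interpreted per CLSI M100-S19.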

Streptococcus pyogenes [17] = test: Antimicrobial activity against Streptococcus pyogenes clinical isolates by broth dilution method in presence of beta-lactamase inhibitor clavulanic acid; how it was run: as §2
Streptococcus pneumoniae [18] = test: Antimicrobial activity against Streptococcus pneumoniae clinical isolates assessed as susceptible isolates by PK/PD technique in presence of beta-lactamase inhibitor clavulanic acid
Haemophilus influenzae [19] = test: Antimicrobial activity against Haemophilus influenzae clinical isolates assessed as susceptible isolates by broth dilution method in presence of beta-lactamase inhibitor clavulanic acid; how it was run: as §3
Streptococcus pneumoniae [20] = test: Antimicrobial activity against Streptococcus pneumoniae clinical isolates assessed as susceptible isolates by PK/PD technique in presence of […] beta-lactamase inhibitor clavulanic acid
Haemophilus influenzae [21] = test: Antimicrobial activity against Haemophilus influenzae clinical isolates assessed as susceptible isolates by PK/PD technique in presence […] of beta-lactamase inhibitor clavulanic acid; design: scale not given: the % may be the effect or the level left
Streptococcus pneumoniae [22] = test: Antimicrobial activity against Streptococcus pneumoniae clinical isolates assessed as susceptible isolates by broth dilution method in presence of beta-lactamase inhibitor clavulanic acid; how it was run: as §1

SMILES	Activity (Streptococcus pneumoniae [1])	Activity (Streptococcus pneumoniae [2])	Activity (Streptococcus pyogenes [3])	Activity (Streptococcus pneumoniae [4])	MIC50 (Streptococcus pneumoniae [5])	MIC90 (Streptococcus pneumoniae [5])	Activity (Haemophilus influenzae [6])	Activity (Haemophilus influenzae [7])	Activity (Haemophilus influenzae [8])	MIC50 (Haemophilus influenzae [9])	MIC90 (Haemophilus influenzae [9])	MIC50 (Streptococcus pyogenes [10])	MIC90 (Streptococcus pyogenes [10])	Activity (Streptococcus pyogenes [11])	also measured
CO/N=C(\C(=O)N[C@@H]1C(=O)N2C(C(=O)O)=C(COC(C)=O)CS[C@H]12)c1csc(N)n1 [CEFOTAXIME]	99.6%	0.2%	100%	99.6%	≤ 0.015 µg/mL	0.25 µg/mL (≈ 0.549 µM)	0.1%	99.9%	99.9%	≤ 0.015 µg/mL	≤ 0.015 µg/mL	≤ 0.015 µg/mL	≤ 0.015 µg/mL	0%	–
CC[C@H]1OC(=O)[C@H](C)[C@@H](O[C@H]2C[C@@](C)(OC)[C@@H](O)[C@H](C)O2)[C@H](C)[C@@H](O[C@@H]2O[C@H](C)C[C@H](N(C)C)[C@H]2O)[C@](C)(O)C[C@@H](C)CN(C)[C@H](C)[C@@H](O)[C@]1(C)O [AZITHROMYCIN]	77.6%	20.8%	81.1%	74.3%	≤ 0.015 µg/mL	≥ 128 µg/mL	0%	23.8%	100%	0.25 µg/mL (≈ 0.334 µM)	1 µg/mL (≈ 1.34 µM)	≤ 0.015 µg/mL	2 µg/mL (≈ 2.67 µM)	11.6%	–
CC1(C)S[C@@H]2[C@H](NC(=O)[C@H](N)c3ccc(O)cc3)C(=O)N2[C@H]1C(=O)O [AMOXICILLIN]	–	–	–	–	–	–	–	–	–	–	–	–	–	–	Activity (Haemophilus influenzae [12]): 97.5%; Activity (Streptococcus pneumoniae [13]): 1.2%; Activity (Haemophilus influenzae [14]): 0.3%; MIC50 (Streptococcus pneumoniae [15]): ≤ 0.015 µg/mL; MIC90 (Streptococcus pneumoniae [15]): 1 µg/mL; MIC90 (Haemophilus influenzae [16]): 1 µg/mL; MIC50 (Haemophilus influenzae [16]; Haemophilus influenzae): 0.25 µg/mL; MIC50 (Streptococcus pyogenes [17]): ≤ 0.015 µg/mL; MIC90 (Streptococcus pyogenes [17]): ≤ 0.015 µg/mL; Activity (Streptococcus pneumoniae [18]): 94.8%; Activity (Haemophilus influenzae [19]): 99.7%; Activity (Streptococcus pneumoniae [20]): 98.8%; Activity (Haemophilus influenzae [21]): 99.7%; Activity (Streptococcus pneumoniae [22]): 94.8%
N[C@@H](C(=O)N[C@@H]1C(=O)N2C(C(=O)O)=C(Cl)CS[C@H]12)c1ccccc1 [CEFACLOR ANHYDROUS]	79.1%	19%	–	75.9%	0.125 µg/mL (≈ 0.34 µM)	16 µg/mL (≈ 43.5 µM)	0%	25.8%	97.8%	1 µg/mL (≈ 2.72 µM)	4 µg/mL (≈ 10.9 µM)	0.03 µg/mL (≈ 0.0816 µM)	< 0.06 µg/mL	–	–
C[C@H]1COc2c(N3CCN(C)CC3)c(F)cc3c(=O)c(C(=O)O)cn1c23.C[C@H]1COc2c(N3CCN(C)CC3)c(F)cc3c(=O)c(C(=O)O)cn1c23.O [LEVOFLOXACIN]	97.6%	0.5%	100%	97.7%	0.125 µg/mL	0.25 µg/mL	0.1%	99.9%	99.9%	≤ 0.015 µg/mL	≤ 0.015 µg/mL	0.125 µg/mL	0.25 µg/mL	0%	–
